In ChEMBL document CHEMBL3351992, “Modular assembly of purine-like bisphosphonates as inhibitors of HIV-1 reverse transcriptase” (J Med Chem, 2014):
One block for each molecule: values may come before it. Activity calls are given as the source filed them. The calls are words filed in the database; no cut-off is given here.

How the values were obtained:
[1] = target: Human immunodeficiency virus type 1 reverse transcriptase (Human immunodeficiency virus 1, UniProt Q72547); assay: Inhibition of wild type HIV1 reverse transcriptase assessed as inhibition of DNA primer extension using [8-3H(N)]-dATP by scintillation proximity assay
How it was run: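 Biotinylated PPT80 DNA template annealed to DNA PPT primer (50 nM hybrid), preincubated 5 min at 37 °C with inhibitor in 50 mM Tris pH 7.8, 50 mM NaCl, 6 mM MgCl2, 4 μM dCTP/dGTP/dTTP, 0.5 μM [8-3H]-dATP. Purified RT added and reaction run 5 min. Quenched with EDTA plus streptavidin SPA beads. Beads counted after ~8 h settling. Ten-point 3-fold dilutions from 100 μM to 10 nM, DMSO ≤5%. Activity taken relative to uninhibited controls. IC50 from variable-slope sigmoidal fit; triplicate determinations.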

[2] = target: T1, Farnesyl pyrophosphate synthase (Homo sapiens) (UniProt P14324); assay: Inhibition of human FPPS at 50 uM
T1 sequence (whole entry): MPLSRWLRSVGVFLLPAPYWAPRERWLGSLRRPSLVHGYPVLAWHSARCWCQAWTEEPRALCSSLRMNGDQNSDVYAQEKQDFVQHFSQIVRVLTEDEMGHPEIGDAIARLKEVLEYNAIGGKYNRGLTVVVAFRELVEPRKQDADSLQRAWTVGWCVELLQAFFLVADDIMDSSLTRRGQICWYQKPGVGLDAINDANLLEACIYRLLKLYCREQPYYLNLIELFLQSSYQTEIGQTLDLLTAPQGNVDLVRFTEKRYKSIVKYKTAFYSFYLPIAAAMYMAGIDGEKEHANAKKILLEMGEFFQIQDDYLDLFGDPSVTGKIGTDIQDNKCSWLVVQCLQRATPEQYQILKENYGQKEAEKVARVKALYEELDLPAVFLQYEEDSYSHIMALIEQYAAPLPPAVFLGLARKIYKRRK

[3] = target: T2, Geranylgeranyl pyrophosphate synthase (Homo sapiens) (UniProt O95749); assay: Inhibition of human GGPPS at 50 uM
T2 sequence (whole entry): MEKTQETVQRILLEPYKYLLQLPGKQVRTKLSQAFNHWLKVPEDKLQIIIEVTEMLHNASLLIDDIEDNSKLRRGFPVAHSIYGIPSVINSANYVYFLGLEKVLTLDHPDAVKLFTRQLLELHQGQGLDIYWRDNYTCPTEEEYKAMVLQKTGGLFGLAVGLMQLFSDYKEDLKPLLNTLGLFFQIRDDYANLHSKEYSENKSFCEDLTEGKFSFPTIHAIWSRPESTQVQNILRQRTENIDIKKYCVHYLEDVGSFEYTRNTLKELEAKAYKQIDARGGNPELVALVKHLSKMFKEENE

[4] = target: Human immunodeficiency virus type 1 reverse transcriptase (Human immunodeficiency virus 1, UniProt Q72547, K65R); assay: Inhibition of wild type HIV1 reverse transcriptase K65R mutant assessed as inhibition of DNA primer extension using [8-3H(N)]-dATP by scintillation proximity assay
How it was run: (§1)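 50 nM biotinylated PPT80 template/PPT primer and inhibitor (10-step 3-fold series, 100 μM–10 nM final, DMSO ≤5%) were preincubated 5 min at 37 °C. Buffer: 50 mM Tris pH 7.8, 50 mM NaCl, 6 mM MgCl2, 4 μM dCTP/dGTP/dTTP, 0.5 μM [3H]dATP. RT started the 5-min reaction, stopped with EDTA/streptavidin SPA beads. Counts were normalized to uninhibited controls; IC50 from variable-slope sigmoid fit.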

[5] = tested on: Human immunodeficiency virus type 1 reverse transcriptase (Human immunodeficiency virus 1), Q72547 [K65R]; assay: Inhibition of wild type HIV1 reverse transcriptase K65R mutant assessed as inhibition of DNA primer extension using [8-3H(N)]-dATP by scintillation proximity assay relative to wild type
[6] = target: Human immunodeficiency virus type 1 reverse transcriptase (Human immunodeficiency virus 1, UniProt Q72547, M184V); assay: Inhibition of wild type HIV1 reverse transcriptase M184V mutant assessed as inhibition of DNA primer extension using [8-3H(N)]-dATP by scintillation proximity assay; how it was run: as §1
[7] = tested on: Human immunodeficiency virus type 1 reverse transcriptase (Human immunodeficiency virus 1), Q72547 [M184V]; assay: Inhibition of wild type HIV1 reverse transcriptase M184V mutant assessed as inhibition of DNA primer extension using [8-3H(N)]-dATP by scintillation proximity assay relative to wild type
[8] = target: T1, Farnesyl pyrophosphate synthase (Homo sapiens); assay: Inhibition of human FPPS at 10 uM
[9] = target: T2, Geranylgeranyl pyrophosphate synthase (Homo sapiens); assay: Inhibition of human GGPPS at 10 uM

SMILES: CSc1nc2ncnc(NC(P(=O)(O)O)P(=O)(O)O)c2cc1-c1ccc(OC(C)C)cc1
- IC50 [1]: 1.8 µM
- inhibition [2]: < 10%
- inhibition [3]: < 10%
- IC50 [4]: 1.8 µM
- Ratio IC50 [5]: 2.1
- IC50 [6]: 1.4 µM
- Ratio IC50 [7]: 1.6

SMILES: COc1cccc(-c2cc3c(NCC(P(=O)(O)O)P(=O)(O)O)ncnc3nc2SC)c1
- IC50 [1]: 2.4 µM
- inhibition [8]: 75%
- inhibition [9]: inactive
- IC50 [4]: 3.3 µM
- Ratio IC50 [5]: 2.1
- IC50 [6]: 4.2 µM
- Ratio IC50 [7]: 2.7

SMILES: CSc1nc2ncnc(NCC(P(=O)(O)O)P(=O)(O)O)c2cc1-c1ccccc1
- IC50 [1]: 1.1 µM
- inhibition [8]: 75%
- inhibition [9]: inactive
- IC50 [4]: 5.2 µM
- Ratio IC50 [5]: 3.4
- IC50 [6]: 0.6 µM
- Ratio IC50 [7]: 0.4

SMILES: CSc1ccc2c(NC(P(=O)(O)O)P(=O)(O)O)ncnc2n1
- IC50 [1]: > 50 µM

SMILES: O=P(O)(O)C(CNc1ncnc2ncccc12)P(=O)(O)O
- IC50 [1]: > 50 µM

The remaining lines, values ahead:

- IC50 [1]: 8.3 µM
SMILES: CSc1nc2ncnc(NCC(P(=O)(O)O)P(=O)(O)O)c2cc1-c1ccsc1

- IC50 [1]: 1.5 µM
SMILES: O=C(O)C(=NNc1ccc(Cl)cc1)C(=O)O

- IC50 [1]: 9 µM
SMILES: O=P(O)(O)C(CNc1ncnc2ncc(-c3ccsc3)cc12)P(=O)(O)O

- IC50 [1]: > 50 µM
SMILES: O=P(O)(O)C(Nc1ncnc2ncccc12)P(=O)(O)O

- IC50 [1]: 10 µM
SMILES: CC(C)Oc1ccc(-c2cnc3ncnc(NC(P(=O)(O)O)P(=O)(O)O)c3c2)cc1

- IC50 [1]: 7.1 µM
SMILES: CSc1nc2ncnc(NCC(P(=O)(O)O)P(=O)(O)O)c2cc1-c1ccc(OC(C)C)cc1

- IC50 [1]: 20 µM
SMILES: COc1cccc(-c2cnc3ncnc(NCC(P(=O)(O)O)P(=O)(O)O)c3c2)c1

- IC50 [1]: 10.4 µM
SMILES: O=P(O)(O)C(Nc1ncnc2nc(-c3cccs3)ccc12)P(=O)(O)O
